Laboratory results reported in ChEMBL document CHEMBL1122625, “Synthesis and antiviral/antitumor activities of certain 3-deazaguanine nucleosides and nucleotides” (J Med Chem, 1984).
The source made the active and inactive calls. The calls are words filed in the database; no cut-off is given here.

Columns and labels:
[1] = test system: Vaccinia virus; experiment: In vitro antiviral activity (virus ratings (VR)) determined by comparing CPE development in drug-treated cells (T) and Vaccinia virus control cells; type: functional, Orthopoxvirus vaccinia
[2] = Toxic level was evaluated; None; type: ADME
[3] = test system: Human alphaherpesvirus 1; experiment: In vitro antiviral activity (virus ratings (VR)) determined by comparing CPE development in drug-treated cells (T) and HSV-1 virus control cells; type: functional
[4] = test system: Vesicular stomatitis virus; experiment: In vitro antiviral activity (virus ratings (VR)) determined by comparing CPE development in drug-treated cells (T) and Vesicular stomatitis virus control cells; type: functional
[5] = test system: Human respirovirus 3; experiment: In vitro antiviral activity (virus ratings (VR)) determined by comparing CPE development in drug-treated cells (T) and Parainfluenza type 3 virus control cells.; type: functional
[6] = test system: P388; experiment: In vitro antitumor activity in the culture media (that produced 50% inhibition of the P388 leukemia cell growth as compared to the untreated cells); b=Inactive at 10E-4; type: functional, cell-based; conditions: Mus musculus
Summary of the method: (§1)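 L1210 leukemia and P388 lymphoid neoplasm cells kept in RPMI-1640 with 10% heat-inactivated fetal calf serum. Seeded at 5 × 10⁴ cells/mL, then grown 48 h at 37 °C with compound at 4-5 log doses. Growth counted by Coulter counter and expressed as % of control tubes. ID50 is the dose giving 50% growth inhibition.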

[7] = test system: L1210; experiment: In vitro antitumor activity in the culture media (that produced 50% inhibition of the L1210 leukemia cell growth as compared to the untreated cells); Inhibition at 10E-5; type: functional, Mus musculus
[8] = test system: P388; experiment: In vitro antitumor activity in the culture media (that produced 50% inhibition of the P388 leukemia cell growth as compared to the untreated cells); b=Inactive at 10E-4 M; type: functional, cell-based; conditions: Mus musculus; summary of the method: as §1
[9] = test system: Human respirovirus 3; experiment: In vitro antiviral activity (virus ratings (VR)) determined by comparing CPE development in drug-treated cells (T) and Parainfluenza type 3 virus control cells; type: functional
[10] = test system: L1210; experiment: In vitro antitumor activity in the culture media (that produced 50% inhibition of the L1210 leukemia cell growth as compared to the untreated cells); b=Inactive at 10E-4 M; type: functional, cell-based; conditions: Mus musculus; summary of the method: as §1
[11] = test system: P388; experiment: In vitro antitumor activity in the culture media (that produced 50% inhibition of the P388 leukemia cell growth as compared to the untreated cells); Inhibition at 10E-5; type: functional, Mus musculus
[12] = test system: L1210; experiment: In vitro antitumor activity in the culture media (that produced 50% inhibition of the L1210 leukemia cell growth as compared to the untreated cells); type: functional; conditions: Mus musculus, read-out: ID50 (the source's name)
Summary of the method: (§2)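 L1210 or P388 cells kept in RPMI-1640 with 10% heat-inactivated fetal calf serum and seeded in tubes at 5 × 10⁴ cells/mL. Grown with compound at 4-5 log doses for 48 h at 37 °C. Cells counted electronically, growth expressed as % of untreated control tubes, and the dose giving 50% growth inhibition (ID₅₀) determined.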

[13] = test system: P388; experiment: In vitro antitumor activity in the culture media (that produced 50% inhibition of the P388 leukemia cell growth as compared to the untreated cells); type: functional; conditions: Mus musculus, read-out: ID50 (the source's name); summary of the method: as §2
[14] = test system: Vesicular stomatitis virus; experiment: In vitro antiviral activity (virus ratings (VR)) determined by comparing CPE development in drug-treated cells (T) and VSV virus control cells; type: functional
[15] = test system: P388; experiment: In vitro antitumor activity in the culture media (that produced 50% inhibition of the P388 leukemia cell growth as compared to the untreated cells); Inhibition at 10E-4; type: functional, Mus musculus

SMILES	Virus rating [1]	Toxic level [2]	Virus rating [3]	Virus rating [4]	Virus rating [5]	ID50 [6]	Inhibition [7] [%]	ID50 [8]	Virus rating [9]	ID50 [10]	Inhibition [11] [%]	IC50 [12] [µM]	IC50 [13] [µM]	Virus rating [14]	Inhibition [15] [%]
NC(=O)c1ncn([C@@H]2O[C@H](CO)[C@@H](O)[C@H]2O)n1 [RIBAVIRIN]	1.2	Not Active	0.6	0.8	1.3	–	–	–	–	–	–	–	–	–	–
Nc1cc2c(ncn2[C@@H]2C[C@H](O)[C@@H](CO)O2)c(O)n1	1.65	Not Active	1	0.8	0.7	Inactive at 10^-4M	45	–	–	–	–	–	–	–	–
Nc1cc2ncn([C@H]3C[C@H](O)[C@@H](CO)O3)c2c(O)n1	1.42	Not Active	0.8	1.06	–	–	–	Inactive at 10^-4M	0.92	Inactive at 10^-4M	–	–	–	–	–
Nc1cc2ncn([C@@H]3C[C@H](O)[C@@H](CO)O3)c2c(O)n1	1.18	–	0.3	0.35	0.22	–	–	–	–	–	31	80	–	–	–
NNc1cc2ncnc-2c(O)n1N	0.15	–	0.05	0	0.03	–	–	–	–	–	–	35	62	–	–
Nc1cc2c(ncn2[C@H]2C[C@H](O)[C@@H](CO)O2)c(O)n1	1.72	Not Active	1.28	1.03	1.45	–	–	–	–	–	–	20	42	–	–
Nc1cc2c(ncn2C2O[C@H](CO)[C@@H](O)[C@H]2O)c(=O)n1N (some centres not stated)	1.25	–	0.25	–	0.3	–	–	Inactive at 10^-4M	–	Inactive at 10^-4M	–	–	–	0.45	–
Nc1cc2[nH]cnc2c(=O)[nH]1 [DEZAGUANINE]	1.55	–	1.4	1.55	–	–	–	–	0.98	–	–	62	–	–	39
Nc1cc2c(ncn2[C@@H]2O[C@@H]3COP(=O)(O)O[C@H]3[C@H]2O)c(O)n1	1.15	–	1.02	1	0.62	–	–	–	–	–	–	4.1	45	–	–
Nc1cc2c(ncn2[C@@H]2O[C@H](CO)[C@@H](O)[C@H]2O)c(=O)[nH]1	1.5	–	1.4	1.5	1.18	–	–	–	–	–	–	18	16	–	–
